Source: PubChem BioAssay (several laboratories)
The full list was thinned out, with hits kept by preference.
Glyco luc inh – blocks N-linked glycosylation in D54 reporter cells | D54 ERlucT glycosylation luciferase reporter, 24 h; percent of 100 nM tunicamycin response | reporter increase, % at 12.5 µM | 360,000 tested, 0.23% active | AID 588692;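 active means mean luciferase reporter signal, scaled so untreated is 0 and the glycosylation-blocking control 100, at or above a set limit in every replicate; inconclusive means mean reaches the limit but not every replicate does; inactive means mean below the limit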;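 further: luciferase carries N-glycosylation sites so blocking glycosylation raises the light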
T cell HTS – T cell immune modulation candidate. 2C CD8+ T cell-vesicle binding, flow cytometry; active compounds read low. response (vesicle binding), % at 7 µM. 330,000 tested, 0.068% active. AID 2052;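 active means response, share of CD8 T cells binding vesicles, and their 90th percentile fluorescence all below set limits, cut at about 80% in these data, passing the limit was not always enough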;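 further: values below 100% mean blocked vesicle binding to the CD8+ T cells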
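Material: murine 2C transgenic CD8+ T lymphocytes / Also added: QL9-peptide-loaded Drosophila micro-vesicles bearing Ld, ICAM-1 and B7-1 / Schedule: binding step 1.5 h, 37 °C, antibody labelling 20 min, ice / Signal: flow cytometry, PE anti-B7-1 (FL2) versus Alexa647 anti-CD8 (FL8), PFA-fixed / Evaluation: percent CD8+ FL2 mean versus row control / Benchmarks: naked versus QL9-loaded vesicles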
ALR inh – inhibitors of human sulfhydryl oxidase ALR | P55789 | 290,000 tested, 3.8% active | inhibition, % (test concentration not listed) | purified ALR, DTT oxidation, H2O2 HRP-luminol luminescence | AID 485317;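 active means mean replicate inhibition above about 79%, with every replicate also reaching it, limit read from the data; inconclusive means only one of the two criteria met; inactive means mean below limit and not every replicate reaching it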
Target sequence (P55789 whole entry, looked up): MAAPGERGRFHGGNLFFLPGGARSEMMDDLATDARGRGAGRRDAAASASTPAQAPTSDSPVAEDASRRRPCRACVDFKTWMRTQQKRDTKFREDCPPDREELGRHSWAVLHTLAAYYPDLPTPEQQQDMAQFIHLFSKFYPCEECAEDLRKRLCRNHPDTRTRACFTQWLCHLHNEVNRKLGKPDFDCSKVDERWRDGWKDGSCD
Each line names hits and unclear results; the compound was inactive in the other large screens.

O=C(Nc1cccc(Cl)c1)c1ccc(NC2=NC3CS(=O)(=O)CC3S2)cc1 (stereo not drawn)	none
Cc1ccc(S(=O)(=O)NNC(=O)CCC(=O)Nc2ccccc2Cl)cc1	none
COc1ccc(CCC(=O)N/N=C/c2ccc3c(c2)OCO3)cc1	none
COc1ccc(OCC(=O)N(Cc2ccc(C)o2)C2CCS(=O)(=O)C2)cc1 (stereo not drawn)	none
COCCNC(=O)C(=O)NCC1OCCN1S(=O)(=O)c1ccc(C)cc1 (stereo not drawn)	none
O=C(O)CC1S/C(=N/N=C/c2ccc(-c3ccc(Cl)cc3[N+](=O)[O-])o2)NC1=O (stereo not drawn)	ALR inh 82
CN(CC(=O)Nc1ccccc1N1CCOCC1)S(=O)(=O)c1ccc(F)cc1	none
O=C1NCCOC(=O)[C@@H](Cc2ccc(F)cc2)C/C=C\C[C@@H]1CC(=O)N(CCO)Cc1ccccc1	none
Nc1cc(=O)[nH]c(SCC(=O)Nc2cccc(Cl)c2)n1	none
CCOC(=O)C1CCCN(C(=O)c2ccncc2)CC1 (stereo not drawn)	none (no result: T cell HTS, ALR inh)
O=C(OC1CCCCC1=O)c1cc(Cl)ccc1[N+](=O)[O-] (stereo not drawn)	ALR inh 91
CNC(=S)N/N=C/c1ccc(N(C)C)cc1	ALR inh 99.4
COc1ccc(CN2C(=O)c3ccc(C(=O)O)cc3C2=O)cc1	none
Cc1cc(C)nc(NNC(=O)c2ccccc2O)n1	ALR inh 95
CN(CC(=O)Nc1ccccc1Cl)C(=O)CSc1nc2ccccc2s1	ALR inh 85
c1ccc(N2CCN(c3nc4cc5c(cc4s3)OCO5)CC2)cc1	none (no result: ALR inh)
COc1ccc(C=NNC(=O)c2ccccc2NS(=O)(=O)c2cccs2)cc1O	none
Cc1nc2c(OCc3ccc(C(F)(F)F)cc3)cccn2c1N(C)Cc1cccs1	none (no result: T cell HTS, ALR inh)
N#C/C(=C\c1ccc(-c2ccccc2)o1)C(=O)Nn1cnnc1	ALR inh 98
CCNC(=O)C1CCCN(C(=O)c2ccc(C#N)cc2)CC1 (stereo not drawn)	none (no result: T cell HTS, ALR inh)
CCN(CCCNC(=O)C1CCC(=O)N1C1CCCC1)c1cccc(C)c1 (stereo not drawn)	none (no result: ALR inh)
Cc1cc(C(=O)Nc2ccc(S(=O)(=O)Nc3onc(C)c3C)cc2)c(C)o1	ALR inh 84
Cc1noc(NS(=O)(=O)c2ccc(NC(=O)CSc3nc4c(cc3C#N)CCCCC4)cc2)c1C	none
CNC(=O)c1nc(C)c(C2(C)CC(c3cccc([N+](=O)[O-])c3)=NO2)s1 (stereo not drawn)	none (no result: ALR inh)
C[C@@H]1CN([C@@H](C)CO)S(=O)(=O)c2ccc(Br)cc2O[C@@H]1CN(C)C(=O)c1ccccn1	none (no result: T cell HTS, ALR inh)
CCNC(=S)NNc1ccccc1	none
Cc1[nH]n(-c2ccccc2)c(=O)c1/C=N/NC(=O)c1ccc(O)cc1O	none (no result: ALR inh)
N#Cc1ccc(NC(=O)Cn2cnc(S(=O)(=O)N3CCCC3)c2)cc1	none
CCOC(=O)c1nnc(-c2cccs2)nc1Oc1ccc(Cl)cc1	ALR inh 92
S=c1[nH]nc(-c2cccnc2)n1/N=C/c1ccccc1	none (no result: ALR inh)
O=C(CC1Sc2ccccc2NC1=O)NNc1cc(Cl)ccc1Cl (stereo not drawn)	none (no result: T cell HTS, ALR inh)
c1csc(CNc2ccc3c(c2)OCCO3)c1	none
O=C(N/N=C/c1c(-c2ccccc2)[nH]c2ccccc12)c1cccnc1	Glyco luc inh inconclusive
COc1cc(/C=N/N=C/c2cc(OC)c(O)c(OC)c2)cc(OC)c1O	ALR inh 98.1
COC(=O)c1c(N)c(C#N)c2n1CCCCC2	none
COc1ccc(C(=O)Nc2nnc(SCC(=O)NCc3ccco3)s2)c(OC)c1	none
CCn1c(SCc2ccc(C(=O)Nc3nccs3)cc2)nnc1-c1ccc(N)cc1	ALR inh 82.5
O=C(COC(=O)c1c2c(nc3ccccc13)CCCCC2)c1ccc(Cl)s1	none (no result: ALR inh)
COc1ccc(C(=O)c2ccc(Cl)cc2)cc1	none (no result: ALR inh)
CN(C)c1ccc(NC(=O)COC(=O)Cn2nnc3ccccc32)cc1	ALR inh 99
COc1ccc(CCNc2oc(-c3ccco3)nc2C#N)cc1	none
O=C(O)c1cc(-n2[nH]c(=O)c3ccccc3c2=O)ccc1Cl	none
Cc1ccc(C)c(N2CCN(C(=O)CCC(=O)N3CCOc4ccc(Cl)cc43)CC2)c1	none
C(=N\Nc1ccccn1)/c1ccc(N2CCOCC2)cc1	ALR inh 99
O=C1CSC(c2cccc(F)c2)N1c1ccccc1 (stereo not drawn)	ALR inh 98.4
COc1ccc2nc(-c3ccccc3)nc(SCC(=O)NCC3CCCO3)c2c1 (stereo not drawn)	none
Cc1ccccc1N1CCN(c2ccccc2NC(=O)/C=C\C(=O)O)CC1	none (no result: T cell HTS, ALR inh)
O=C(O)CCCCCNc1nc(=S)[nH]c2ccccc12	ALR inh 82.3
CCOc1ccc(-c2cn[nH]c2N)cc1	none
CCCCOc1ccc(C(=O)NC)cc1	none
CCc1nnc2n1N=C(c1ccc(Br)cc1)CS2	none
Cc1cc(C(=O)CSc2nc3ccc(Cl)cc3[nH]2)c(C)n1Cc1ccco1	none
COc1ccc(C(=O)N/N=C/c2ccc(OC)c(CSc3ccccn3)c2)cc1	ALR inh 99.2
COc1cc(Cl)c(C)cc1NC(=O)CC1SC(N2CCOCC2)=NC1=O (stereo not drawn)	none (no result: ALR inh)
Cc1cccc(N2CCN(C(=S)c3ccc4c(c3)OCO4)CC2)c1	none (no result: T cell HTS, ALR inh)
COCCCNC(=S)N/N=C/c1ccc(N(C)C)cc1	ALR inh 98.5
O=C(CN1C(=O)NC2(CCc3ccccc32)C1=O)Nc1ccc(Br)cc1F (stereo not drawn)	none (no result: ALR inh)
O=C(CSc1nnc(CNC(=O)c2cccs2)o1)Nc1cccc(F)c1	ALR inh 99
CCn1nc(C(=O)NNC(=O)C(Cc2ccccc2)NC(N)=O)c2ccccc2c1=O (stereo not drawn)	none
O=C(O)c1ccc(CN2C[C@@H](CO)O[C@@H](n3cnc4c(NCc5ccco5)ncnc43)C2)cc1	none (no result: T cell HTS, ALR inh)
O=C(CNc1cccc2ccccc12)N/N=C/C(Br)=C/c1ccccc1	Glyco luc inh 31
COc1cccc(-c2noc(Cn3nc(C)c([N+](=O)[O-])c3C)n2)c1	ALR inh 92.4
CC(CCN1C(Nc2ccccc2)=NC[C@@H]1C)c1ccccc1 (stereo partly drawn)	none
Cc1cc2nc(-c3cccnc3SCC(=O)NCc3ccco3)[nH]c2cc1C	ALR inh 99
CC(NCCOc1ccccc1F)C(=O)Nc1ccc(S(N)(=O)=O)cc1 (stereo not drawn)	none
CC1CCN(CC(=O)Nc2ccc(S(=O)(=O)N3CCCCC3)cc2)CC1	none
Cc1ccc2nc(/C(C#N)=N/O)[nH]c2c1	none
Cc1cc(SCC(=O)NCC2CCCO2)nc2ccccc12 (stereo not drawn)	none
CC(C)NC(=O)Nc1ccc2c(c1)C(=O)N([C@H](C)CO)C[C@H](C)[C@@H](CN(C)S(C)(=O)=O)O2	none
COc1ccc2c(=O)cc(CO)oc2c1	none
COc1cccc(N2CCN(c3nc(C)cc(C)c3C#N)CC2)c1	ALR inh 86
CC1(CCc2ccccc2)NC(=O)N(CC(=O)Nc2ccc(OC(F)F)cc2)C1=O (stereo not drawn)	none
COc1ccc(-c2nc(CN3CCCC(C(=O)NC4CCCC4)C3)c(C)o2)cc1 (stereo not drawn)	none
Cc1ccc(C2=NN(S(=O)(=O)c3ccccc3)C(c3ccco3)C2)cc1 (stereo not drawn)	none (no result: ALR inh)
O=C(O)Cc1ccc(N2N=C(c3ccccc3)CC2=O)cc1	none (no result: T cell HTS, ALR inh)
CCN(CCNC(=O)C1CCN(S(C)(=O)=O)CC1)c1ccccc1	ALR inh 98.8
Cc1n[nH]c(C)c1S(=O)(=O)N(CC(=O)NC1CCCC1)c1ccc(C(C)C)cc1	ALR inh 81
COc1ccccc1NC(=O)Cc1nnc(SCC(=O)Nc2ccccc2F)n1C	none
Cc1ccc(C(C2=C(O)CC(C)(C)CC2=O)C2C(=O)CC(C)(C)CC2=O)s1 (stereo not drawn)	ALR inh 98
CCc1nc2ccc(C(=O)Nc3cccc(NS(C)(=O)=O)c3)cn2c1N(C)C(=O)c1cccc(OC)c1	none (no result: T cell HTS, ALR inh)
Cc1ccc(N(CC(=O)NC2CCCCC2)S(=O)(=O)c2cccs2)cc1	none
Oc1ccc(O)c(-c2cnns2)c1	ALR inh 99.0
